The species named for one data set is Homo sapiens. Nature of the data set: Stability in human plasma assessed as hydrolysis half life.
For the next data set, the system named is Plasma. The data set can be described thus: Stability in human plasma assessed as aspirin production at pH 7.4. It is filed as ADME, cell-free. The procedure, abridged: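 Test ester incubated in dilute (10%) buffered human plasma, pH 7.4, 37 °C. Products (parent ester, deacetylated salicylate ester, aspirin, salicylic acid) were followed over time by RP-HPLC with PDA detection; salicylate esters read at 296 nm. Disappearance fitted to pseudo-first-order kinetics, half-life = 0.693/k_obs. Aspirin yield expressed on a molar basis.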

SMILES strings stand for the structures.

Take `CC(=O)Oc1ccccc1C(=O)OCCO[N+](=O)[O-]`: in the data set filed under Homo sapiens, the half-life was 1.6 min. Further, the Activity in the data set with Plasma is less than 0.5%.

Turning to `CC(=O)Oc1ccccc1C(=O)OC(C)CO[N+](=O)[O-]` (configuration not stated), the half-life in the data set listed under Homo sapiens was 1.47 min. Also, the Activity in the data set on Plasma was less than 0.5%.

Regarding `CC(=O)Oc1ccccc1C(=O)OCC(=O)N(C)CCO[N+](=O)[O-]`, in the data set filed under Homo sapiens, the half-life is 1.17 min. In addition, the Activity with Plasma is listed as less than 0.5%.

On to `CCN(CCO[N+](=O)[O-])C(=O)COC(=O)c1ccccc1OC(C)=O`, for which the half-life in the data set filed under Homo sapiens is 1.03 min. Also, in the data set on Plasma, the Activity is listed as less than 0.5%.

On to `CCCN(CCO[N+](=O)[O-])C(=O)COC(=O)c1ccccc1OC(C)=O`, for which, in the data set listed under Homo sapiens, the half-life is 1.15 min. For the same compound, the Activity in the data set on Plasma was less than 0.5%.

With `CC(=O)Oc1ccccc1C(=O)OCC(=O)N(CCO[N+](=O)[O-])CC[N+](=O)[O-]`, the half-life in the data set listed under Homo sapiens was 6.12 min. For the same compound, the Activity with Plasma is reported as less than 0.5%.

On to `CC(=O)Oc1ccccc1C(=O)OCCN(C)CCO[N+](=O)[O-]`, for which the half-life in the data set listed under Homo sapiens was 0.35 min. In the data set on Plasma, the Activity is less than 0.5%.

Take `CCN(CCOC(=O)c1ccccc1OC(C)=O)CCO[N+](=O)[O-]`: the half-life in the data set listed under Homo sapiens is 1.05 min. For the same compound, the Activity in the data set on Plasma is less than 0.5%.

For the compound `CCCN(CCOC(=O)c1ccccc1OC(C)=O)CCO[N+](=O)[O-]`, the half-life in the data set filed under Homo sapiens was 0.65 min. Besides, the Activity with Plasma is on record as 9.2%.

Regarding `CC(=O)Oc1ccccc1C(=O)OCCN(CCO[N+](=O)[O-])CCO[N+](=O)[O-]`, the half-life in the data set listed under Homo sapiens was 1.12 min. Moreover, the Activity in the data set with Plasma is on record as less than 0.5%.

Regarding `CC(=O)Oc1ccccc1C(=O)OCCCO[N+](=O)[O-]`, in the data set listed under Homo sapiens, the half-life is 2.23 min. Further, the Activity in the data set with Plasma was less than 0.5%.

A word on the half-life: it is the time needed for the level to fall by half in the phase considered.

Source of the values: ChEMBL document CHEMBL1139206, “Evaluation of nitrate-substituted pseudocholine esters of aspirin as potential nitro-aspirins” (Bioorg Med Chem Lett, 2007).
